Test results from ChEMBL document CHEMBL1127313, “The discovery of sulfonamide endothelin antagonists and the development of the orally active ETA antagonist 5-(dimethylamino)-N-(3,4-dimethyl-5-isoxazolyl)-1-naphthalenesulf onamide” (J Med Chem, 1994).

What was measured:
[1] = molecular target: T1, Endothelin-1 receptor (Homo sapiens) (UniProt P25101); details: Oryctolagus cuniculus
T1 sequence (whole entry): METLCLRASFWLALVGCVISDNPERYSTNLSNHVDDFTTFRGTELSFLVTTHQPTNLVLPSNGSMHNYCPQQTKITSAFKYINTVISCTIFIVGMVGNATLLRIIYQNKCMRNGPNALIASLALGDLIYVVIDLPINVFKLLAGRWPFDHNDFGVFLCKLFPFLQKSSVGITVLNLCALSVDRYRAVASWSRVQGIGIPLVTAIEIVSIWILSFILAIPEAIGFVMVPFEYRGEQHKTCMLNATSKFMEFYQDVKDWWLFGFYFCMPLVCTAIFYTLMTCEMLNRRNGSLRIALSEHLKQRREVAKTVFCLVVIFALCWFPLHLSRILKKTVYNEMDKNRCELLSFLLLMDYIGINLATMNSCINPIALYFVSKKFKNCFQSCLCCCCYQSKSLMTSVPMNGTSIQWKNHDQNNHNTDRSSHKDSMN

Rattus norvegicus = experiment: Antihypertensive activity administered orally at […] was determined in vivo in rats; type: functional
In short: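 Uninephrectomized rats implanted with a DOCA pellet and given saline to drink develop hypertension. Single 100 µmol/kg oral dose in 5% NaHCO3 given at time 0, with a vehicle group. Mean arterial pressure followed over 24 h as % change from pre-dose control; mean ± SEM, n = 6 animals.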

A10 = experiment: Ability to inhibit [125I]ET1 binding to vascular smooth muscle (vsm)- A10 cells; type: functional, cell-based; details: Rattus norvegicus
In short: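 Intact rat vsm-A10 cells: confluent cells scraped, pelleted, resuspended in PBS with 0.1% glucose and 0.1% BSA. Bound and free ligand separated by filtration; bound radioactivity counted by scintillation; IC50 reported.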

Cc1noc(NS(=O)(=O)c2cccc3c(O)cccc23)c1C
K Bapp [1]: 100 µM

Cc1noc(NS(=O)(=O)c2cccc3c(N(C)C)cccc23)c1C [BMS-182874]
Mean arterial blood pressure (Rattus norvegicus): 45.8 mmHg

Nc1ccc(S(=O)(=O)Nc2cc(-c3ccccc3)no2)cc1
IC50 (A10): > 32 µM

CCCCCc1cc(NS(=O)(=O)c2ccc(N)cc2)on1
IC50 (A10): > 32 µM
